From ChEMBL document CHEMBL1132760, “Coumarin inhibitors of gyrase B with N-propargyloxy-carbamate as an effective pyrrole bioisostere” (2000) come the findings set out here.

What all share (format): functional
One experiment concerns Escherichia coli. The experiment can be described thus: In vitro activity against Escherichia coli DNA gyrase subunit B supercoiling, expressed as IC50 novobiocin / IC50 compound.
Another experiment deals with Enterococcus faecium. The experiment can be described thus: Antibacterial activity against vancomycin, teicoplanin, erythromycin resistant Enterococcus faecium. The method, boiled down: (§1)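 MIC read after 24 h incubation by two-fold broth microdilution. Strains are tested with their labelled resistance phenotypes (ofloxacin, oxacillin, erythromycin, novobiocin, teicoplanin or vancomycin resistance, as given in each strain designation).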

For another experiment, the system named is Streptococcus pyogenes. In words: Antibacterial activity tested against Streptococcus pyogenes 02AIUC1. In outline: (§2)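 MIC by 2-fold broth microdilution, read after 24 h incubation; strain resistance phenotypes noted.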
Experiment [1] deals with Staphylococcus aureus. In words: Antibacterial activity against Staphylococcus aureus 011HT3. The method, boiled down: as §2
For experiment [2], the system named is Staphylococcus aureus. The experiment can be described thus: Antibacterial activity tested against novobiocin resistant Staphylococcus aureus 011HT1. The method, boiled down: as §2
For experiment [3], the system named is Staphylococcus epidermidis. In words: Antibacterial activity against oxacillin resistant Staphylococcus epidermidis 012GO42. The method, boiled down: as §1
The nature of experiment [4]: In vitro activity against Staphylococcus aureus DNA gyrase subunit B supercoiling, expressed as IC50 novobiocin / IC50 compound.
Experiment [5] deals with Staphylococcus aureus. In words: Antibacterial activity against ofloxacin,oxacillin,erythromycin resistant Staphylococcus aureus 011GO64. The method, boiled down:
as §1

Molecules are shown by their SMILES. Values after ≈ are worked out from the molar mass of the structure shown.

Usually MIC stands for the smallest concentration in the dilution series that meets the test's criterion for growth inhibition. The low end stands for inhibition by little substance, the high end for a need for much substance.

`C#CCONC(=O)O[C@H]1[C@@H](O)[C@H](Oc2ccc3c(O)c(C(N)=O)c(=O)oc3c2C)OC(C)(C)[C@@H]1OC`: in the experiment on Escherichia coli, the Ratio stood at 1. The minimal inhibitory concentration (MIC) in the experiment with Enterococcus faecium was 0.08 µg/mL (≈ 0.158 µM); against Streptococcus pyogenes, 0.6 µg/mL (≈ 1.18 µM); in the experiment on Staphylococcus aureus [1], below 0.04 µg/mL; against Staphylococcus aureus [2], 0.3 µg/mL (≈ 0.592 µM); in experiment [3], below 0.04 µg/mL.
Regarding `C#CCONC(=O)O[C@H]1[C@@H](O)[C@H](Oc2ccc3c(O)c(C(=O)NCCN4CCOCC4)c(=O)oc3c2C)OC(C)(C)[C@@H]1OC`, the Ratio in experiment [4] stood at 2.6. Besides, the minimum inhibitory concentration (MIC) in the experiment with Enterococcus faecium was 2.5 µg/mL (≈ 4.03 µM); against Streptococcus pyogenes, 1.2 µg/mL (≈ 1.94 µM); in the experiment with Staphylococcus aureus [1], below 0.04 µg/mL; in the experiment on Staphylococcus aureus [2], 1.2 µg/mL (≈ 1.94 µM); in the experiment on Staphylococcus aureus [5], 0.08 µg/mL (≈ 0.129 µM); in experiment [3] it was 0.08 µg/mL (≈ 0.129 µM).
For `C#CCONC(=O)O[C@H]1[C@@H](O)[C@H](Oc2ccc3c(=O)c(C(=O)OCC)c(O)oc3c2C)OC(C)(C)[C@@H]1OC`, the Ratio in the experiment on Escherichia coli came out at 5.6. Moreover, the MIC in the experiment with Enterococcus faecium is 10 µg/mL (≈ 18.7 µM); against Streptococcus pyogenes, 20 µg/mL (≈ 37.3 µM); in the experiment with Staphylococcus aureus [1], 1.2 µg/mL (≈ 2.24 µM); against Staphylococcus aureus [2], above 40 µg/mL; in the experiment on Staphylococcus aureus [5], 2.5 µg/mL (≈ 4.67 µM); in experiment [3], 0.3 µg/mL (≈ 0.56 µM).
As for `C=CCNC(=O)O[C@H]1[C@@H](O)[C@H](Oc2ccc3c(=O)c(C(=O)OCC)c(O)oc3c2C)OC(C)(C)[C@@H]1OC`, the Ratio in the experiment with Escherichia coli was found to be 0.38. Moreover, the MIC is above 40 µg/mL in the experiment with Enterococcus faecium; above 40 µg/mL in the experiment on Streptococcus pyogenes; above 40 µg/mL against Staphylococcus aureus [1]; above 40 µg/mL in the experiment on Staphylococcus aureus [2]; 20 µg/mL (≈ 38.3 µM) in experiment [3].
Turning to `C#CCONC(=O)O[C@H]1[C@@H](O)[C@H](Oc2ccc3c(O)c(C(=O)NOCC=C(C)C)c(=O)oc3c2C)OC(C)(C)[C@@H]1OC`, in experiment [4], the Ratio came to 2. Moreover, the MIC against Enterococcus faecium was 0.3 µg/mL (≈ 0.508 µM); in the experiment with Streptococcus pyogenes it was 0.08 µg/mL (≈ 0.135 µM); in the experiment on Staphylococcus aureus [1], below 0.04 µg/mL; in the experiment with Staphylococcus aureus [2] it was 0.6 µg/mL (≈ 1.02 µM); in experiment [3], 0.15 µg/mL (≈ 0.254 µM).
For the molecule `CO/N=C(\C)c1c(O)oc2c(C)c(O[C@@H]3OC(C)(C)[C@H](OC)[C@@H](OC(=O)c4ccc(C)[nH]4)[C@H]3O)ccc2c1=O`, the Ratio in the experiment with Escherichia coli was found to be 3.3. For the same molecule, the MIC in the experiment with Enterococcus faecium amounted to 10 µg/mL (≈ 18.4 µM); in the experiment with Streptococcus pyogenes, 0.3 µg/mL (≈ 0.551 µM); against Staphylococcus aureus [1], 0.15 µg/mL (≈ 0.275 µM); in the experiment on Staphylococcus aureus [2], 40 µg/mL (≈ 73.5 µM).
The matching figures for `CO[C@@H]1[C@@H](OC(=O)c2ccc(C)[nH]2)[C@@H](O)[C@H](Oc2ccc3c(O)c(C(N)=O)c(=O)oc3c2C)OC1(C)C`: 1.67, 2.5 µg/mL (≈ 4.84 µM), 0.15 µg/mL (≈ 0.29 µM), below 0.04 µg/mL and 2.5 µg/mL (≈ 4.84 µM).
Turning to `C#CCONC(=O)O[C@H]1[C@@H](O)[C@H](Oc2ccc3c(=O)c(/C(C)=N/OC)c(O)oc3c2C)OC(C)(C)[C@@H]1OC`, in experiment [4], the Ratio came out at 12.5. The minimal inhibitory concentration (MIC) with Enterococcus faecium was 2.5 µg/mL (≈ 4.68 µM); in the experiment on Streptococcus pyogenes it was 0.6 µg/mL (≈ 1.12 µM); with Staphylococcus aureus [1] it was 0.15 µg/mL (≈ 0.281 µM); against Staphylococcus aureus [2], 5 µg/mL (≈ 9.35 µM); against Staphylococcus aureus [5], 0.15 µg/mL (≈ 0.281 µM); in experiment [3], 0.08 µg/mL (≈ 0.15 µM).
For `CCOC(=O)c1c(O)oc2c(C)c(O[C@@H]3OC(C)(C)[C@H](OC)[C@@H](OC(N)=O)[C@H]3O)ccc2c1=O`, the Ratio with Escherichia coli was 1.6. Moreover, the MIC in the experiment with Enterococcus faecium, in the experiment with Streptococcus pyogenes, with Staphylococcus aureus [1] and against Staphylococcus aureus [2] was above 40 µg/mL each time.
Regarding `CCOC(=O)c1c(O)oc2c(C)c(O[C@@H]3OC(C)(C)[C@H](OC)[C@@H](OC(=O)c4ccc(C)[nH]4)[C@H]3O)ccc2c1=O`, the Ratio in the experiment with Escherichia coli came to 3.1. Besides, the MIC is 5 µg/mL (≈ 9.17 µM) in the experiment with Enterococcus faecium, 0.3 µg/mL (≈ 0.55 µM) with Streptococcus pyogenes, 0.3 µg/mL (≈ 0.55 µM) with Staphylococcus aureus [1] and above 20 µg/mL in the experiment with Staphylococcus aureus [2].
Take `CCONC(=O)OC1[C@@H](O)[C@H](Oc2ccc3c(O)c(C(=O)OCC)c(=O)oc3c2C)OC(C)(C)[C@@H]1OC` (single isomer, unassigned): the Ratio with Escherichia coli was 2. For the same molecule, the MIC in the experiment with Enterococcus faecium is above 40 µg/mL; in the experiment with Streptococcus pyogenes, 40 µg/mL (≈ 76.1 µM); with Staphylococcus aureus [1], 20 µg/mL (≈ 38.1 µM); against Staphylococcus aureus [2], above 40 µg/mL; in experiment [3] it was above 40 µg/mL.
Regarding `C=CCONC(=O)O[C@H]1[C@@H](O)[C@H](Oc2ccc3c(=O)c(C(=O)OCC)c(O)oc3c2C)OC(C)(C)[C@@H]1OC`, the Ratio with Escherichia coli worked out at 2. Also, the MIC against Enterococcus faecium is above 40 µg/mL; in the experiment with Streptococcus pyogenes, 20 µg/mL (≈ 37.2 µM); in the experiment on Staphylococcus aureus [1] it was 10 µg/mL (≈ 18.6 µM); against Staphylococcus aureus [2] it was above 40 µg/mL; with Staphylococcus aureus [5], 20 µg/mL (≈ 37.2 µM); in experiment [3], 20 µg/mL (≈ 37.2 µM).
As to `C#CCNC(=O)O[C@H]1[C@@H](O)[C@H](Oc2ccc3c(=O)c(C(=O)OCC)c(O)oc3c2C)OC(C)(C)[C@@H]1OC`, the Ratio in the experiment with Escherichia coli came out at 0.38. In addition, the MIC in the experiment with Enterococcus faecium was above 40 µg/mL; in the experiment on Streptococcus pyogenes it was above 40 µg/mL; in the experiment with Staphylococcus aureus [1] it was 40 µg/mL (≈ 77 µM); against Staphylococcus aureus [2], above 40 µg/mL; in experiment [3], 20 µg/mL (≈ 38.5 µM).
In the case of `CO[C@@H]1[C@@H](OC(=O)c2ccc(C)[nH]2)[C@@H](O)[C@H](Oc2ccc3c(O)c(C(C)=O)c(=O)oc3c2C)OC1(C)C`, the Ratio in the experiment with Escherichia coli amounted to 2. In addition, the MIC was 2.5 µg/mL (≈ 4.85 µM) against Enterococcus faecium, 0.3 µg/mL (≈ 0.582 µM) in the experiment with Streptococcus pyogenes, below 0.04 µg/mL with Staphylococcus aureus [1] and 5 µg/mL (≈ 9.7 µM) against Staphylococcus aureus [2].
As to `C#CCONC(=O)O[C@H]1[C@@H](O)[C@H](Oc2ccc3c(O)c(/C(C)=N/OCc4ccsc4)c(=O)oc3c2C)OC(C)(C)[C@@H]1OC`, the Ratio in experiment [4] stood at 1.3. Further, the MIC is 0.6 µg/mL (≈ 0.973 µM) against Enterococcus faecium; 0.15 µg/mL (≈ 0.243 µM) with Streptococcus pyogenes; below 0.04 µg/mL against Staphylococcus aureus [1]; 2.5 µg/mL (≈ 4.05 µM) against Staphylococcus aureus [2]; below 0.04 µg/mL in experiment [3].
Regarding `CO[C@@H]1[C@@H](OC(N)=O)[C@@H](O)[C@H](Oc2ccc3c(O)c(NC(=O)c4ccc(O)c(CC=C(C)C)c4)c(=O)oc3c2C)OC1(C)C` [NOVOBIOCIN], the minimum inhibitory concentration (MIC) in the experiment on Enterococcus faecium is 0.6 µg/mL (≈ 0.979 µM); against Streptococcus pyogenes it was 0.3 µg/mL (≈ 0.49 µM); in the experiment on Staphylococcus aureus [1] it was below 0.04 µg/mL; with Staphylococcus aureus [2] it was 10 µg/mL (≈ 16.3 µM); in experiment [3], below 0.04 µg/mL.
Regarding `CCOC(=O)c1c(O)oc2c(C)c(O[C@@H]3OC(C)(C)[C@H](OC)[C@@H](OC(=O)NOC(C)C)[C@H]3O)ccc2c1=O`, in the experiment on Escherichia coli, the Ratio was 2. Also, the MIC (in the experiment with Enterococcus faecium; against Streptococcus pyogenes; against Staphylococcus aureus [1]; in the experiment on Staphylococcus aureus [2]; in experiment [3]) was above 40 µg/mL each time.
On to `CCOC(=O)c1c(O)oc2c(C)c(O[C@@H]3OC(C)(C)[C@H](OC)[C@@H](OC(=O)NC(C)C)[C@H]3O)ccc2c1=O`, for which the Ratio in the experiment on Escherichia coli is 0.025. Moreover, the minimal inhibitory concentration (MIC) (in the experiment with Enterococcus faecium; with Streptococcus pyogenes; in the experiment on Staphylococcus aureus [1]; against Staphylococcus aureus [2]; in experiment [3]) was above 40 µg/mL throughout.
For `CCOC(=O)c1c(O)oc2c(C)c(O[C@@H]3OC(C)(C)[C@H](OC)[C@@H](OC(=O)NOC)[C@H]3O)ccc2c1=O`, the Ratio in the experiment on Escherichia coli was 0.66. In addition, the MIC (with Enterococcus faecium; in the experiment with Streptococcus pyogenes; against Staphylococcus aureus [1]; in the experiment on Staphylococcus aureus [2]; in experiment [3]) was above 40 µg/mL each time.
On to `C#CCONC(=O)O[C@H]1[C@@H](O)[C@H](Oc2ccc3c(O)c(C(=O)Nc4cccnc4)c(=O)oc3c2C)OC(C)(C)[C@@H]1OC`, for which, in experiment [4], the Ratio is 0.67. The minimum inhibitory concentration (MIC) is 0.6 µg/mL (≈ 1.03 µM) with Enterococcus faecium; 0.08 µg/mL (≈ 0.137 µM) in the experiment on Streptococcus pyogenes; below 0.04 µg/mL in the experiment with Staphylococcus aureus [1]; 1.2 µg/mL (≈ 2.06 µM) in the experiment with Staphylococcus aureus [2]; below 0.04 µg/mL in experiment [3].
